Active and inactive are the calls of the source. The calls are words filed in the database; no cut-off is given here.
Columns and labels:
[1] = Toxicity assessed as inhibition of cell viability of UVB irradiated human HaCaT cells at 5 uM administered 2 hrs before irradiation by MTT assay; format: cell-based; settings: read-out: Inhibition
How it was run: (§1)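 HaCaT cells in DMEM/10% FBS were pretreated with compounds in ethanol (final ≤0.1%) 2 h before a single 40–50 mJ/cm² UVB dose. Viability was read by MTT reduction to formazan 24 h after irradiation. Inhibition is expressed relative to maximal viability of drug-free samples, means ± SEM (n = 6).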

[2] = Toxicity assessed as inhibition of cell viability of UVB irradiated human HaCaT cells at 10 uM administered 2 hrs before irradiation by MTT assay; format: cell-based; settings: read-out: Inhibition; how it was run: as §1
HaCaT [3] = experiment: Inhibition of TNFalpha production in UVB irradiated human HaCaT cells at 10 uM administered 2 hrs before irradiation by fluoroimmunoassay; format: functional
How it was run: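 Confluent HaCaT cells (seeded at 2 × 10^5 cells/mL in DMEM/10% FBS) received compounds in ethanol (final ≤0.1%) 2 h before 40–50 mJ/cm² UVB. […] IC50 with 95% CI came from at least four concentrations.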

HaCaT [4] = experiment: Inhibition of TNFalpha production in UVB irradiated human HaCaT cells at 5 uM administered 2 hrs before irradiation by fluoroimmunoassay; format: functional
How it was run: (§2)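 Confluent HaCaT cells (seeded at 2 × 10^5 cells/mL in DMEM/10% FBS) received compounds in ethanol (final ≤0.1%) 2 h before 40–50 mJ/cm² UVB.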

HaCaT [5] = experiment: Inhibition of TNFalpha production in UVB irradiated human HaCaT cells administered 2 hrs before irradiation by fluoroimmunoassay; format: functional, cell-based; settings: light or radiation study; how it was run: as §2
Neutrophil = experiment: Antioxidant activity assessed as inhibition of reactive oxygen species generation in TPA-stimulated human neutrophils
HaCaT [6] = experiment: Inhibition of NF-kappaB activation in UVB irradiated human HaCaT cells at 10 uM administered 2 hrs before irradiation by EMSA

SMILES: CC1=CCC[C@H]2[C@](C)(Cc3cc(O)cc(SCC(O)CO)c3O)[C@@H](C)CC[C@]12C (some centres undefined)
- cytotoxicity at 2 h, 5 µM [1]: 13.6%
- cytotoxicity at 2 h, 10 µM [2]: 14%

SMILES: COc1cc2ccc(=O)oc2c(O)c1O [FRAXETIN]
- cytotoxicity at 2 h, 5 µM [1]: 0%
- Inhibition (HaCaT [3]): 68.1%
- Inhibition (HaCaT [4]): 58.6%
- IC50 (HaCaT [5]): 2.8 µM
- cytotoxicity at 2 h, 10 µM [2]: 3.4%

SMILES: CC1=CCC[C@H]2[C@](C)(Cc3cc(O)cc(Sc4ccccc4)c3O)[C@@H](C)CC[C@]12C
- cytotoxicity at 2 h, 5 µM [1]: 0%
- Inhibition (HaCaT [3]): 92.7%
- Activity (Neutrophil): Dose-dependent effect
- Activity (HaCaT [6]): Active
- Inhibition (HaCaT [4]): 55.4%
- IC50 (HaCaT [5]): 3.7 µM
- cytotoxicity at 2 h, 10 µM [2]: 0%

SMILES: CC1=CCC[C@H]2[C@](C)(Cc3cc(O)c(SCC(O)CO)cc3O)[C@@H](C)CC[C@]12C (some centres undefined)
- cytotoxicity at 2 h, 5 µM [1]: 12.6%
- cytotoxicity at 2 h, 10 µM [2]: 18.6%

SMILES: CC1=CCC[C@H]2[C@](C)(Cc3cc(O)cc(Sc4ccc(C)cc4)c3O)[C@@H](C)CC[C@]12C
- cytotoxicity at 2 h, 5 µM [1]: 0%
- Inhibition (HaCaT [3]): 0%
- Inhibition (HaCaT [4]): 0%
- cytotoxicity at 2 h, 10 µM [2]: 0%

SMILES: CC1=CCC[C@H]2[C@](C)(Cc3cc(O)c(SCC(=O)O)cc3O)[C@@H](C)CC[C@]12C
- cytotoxicity at 2 h, 5 µM [1]: 12.4%
- cytotoxicity at 2 h, 10 µM [2]: 13.3%

SMILES: CC1=CCC[C@H]2[C@](C)(Cc3cc(O)c(Sc4ccccc4)c(Sc4ccccc4)c3O)[C@@H](C)CC[C@]12C
- cytotoxicity at 2 h, 5 µM [1]: 0%
- Inhibition (HaCaT [3]): 0%
- Inhibition (HaCaT [4]): 0%
- cytotoxicity at 2 h, 10 µM [2]: 0%

SMILES: CC1=CCC[C@H]2[C@](C)(Cc3cc(O)c(Sc4ccccc4)cc3O)[C@@H](C)CC[C@]12C
- cytotoxicity at 2 h, 5 µM [1]: 0%
- Inhibition (HaCaT [3]): 74.3%
- Activity (Neutrophil): Dose-dependent effect
- Activity (HaCaT [6]): Active
- Inhibition (HaCaT [4]): 53.6%
- IC50 (HaCaT [5]): 4.2 µM
- cytotoxicity at 2 h, 10 µM [2]: 0%

SMILES: CC1=CCC[C@H]2[C@](C)(Cc3cc(O)cc(SCC(=O)O)c3O)[C@@H](C)CC[C@]12C
- cytotoxicity at 2 h, 5 µM [1]: 18.3%
- cytotoxicity at 2 h, 10 µM [2]: 28.5%

SMILES: CC1=CCC[C@H]2[C@](C)(Cc3cc(O)c(Sc4ccc(C)cc4)cc3O)[C@@H](C)CC[C@]12C
- cytotoxicity at 2 h, 5 µM [1]: 0%
- Inhibition (HaCaT [3]): 0%
- Inhibition (HaCaT [4]): 0%
- cytotoxicity at 2 h, 10 µM [2]: 0%

SMILES: CC1=CCC[C@H]2[C@](C)(Cc3cc(O)cc(SCCO)c3O)[C@@H](C)CC[C@]12C
- cytotoxicity at 2 h, 5 µM [1]: 20.6%
- cytotoxicity at 2 h, 10 µM [2]: 22.5%

SMILES: CC1=CCC[C@H]2[C@](C)(Cc3cc(O)c(Sc4ccc(C)cc4)c(Sc4ccc(C)cc4)c3O)[C@@H](C)CC[C@]12C
- cytotoxicity at 2 h, 5 µM [1]: 0%
- Inhibition (HaCaT [3]): 0%
- Inhibition (HaCaT [4]): 0%
- cytotoxicity at 2 h, 10 µM [2]: 0%

SMILES: CC1=CCC[C@H]2[C@](C)(Cc3cc(O)c(SCCO)cc3O)[C@@H](C)CC[C@]12C
- cytotoxicity at 2 h, 5 µM [1]: 21.4%
- cytotoxicity at 2 h, 10 µM [2]: 48.4%

SMILES: CC1=CCC[C@H]2[C@](C)(Cc3cc(O)c(SCCO)c(SCCO)c3O)[C@@H](C)CC[C@]12C
- cytotoxicity at 2 h, 5 µM [1]: 18.1%
- cytotoxicity at 2 h, 10 µM [2]: 28.5%
